Measured values from paper PMC3396390 (International Journal of Nanomedicine, 2012).
In brackets after ≈: the same amount, converted by molar mass. Entries after “also recorded” stand apart in the source; their conditions may differ.

Columns and labels:
[1] = Brain distribution of DOX after iv injection; format: in vivo; details: ICR mice, iv 2.5 mg DOX/kg
[2] = Saturated solubility of DOX in PBS; format: physicochemical; details: phosphate-buffered saline (PBS), pH 7.2, aqueous buffer
[3] = In vivo imaging of DiR-loaded micelles; details: nude mice, free dye (not shown)
Procedure, shortened: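 DiR physically entrapped in CS-SA micelles. Anesthetized nude mice were dosed via tail vein at 25 mg CS-SA/kg. Whole-body fluorescence was imaged at set time points after injection. The brain was excised 0.5 h post-injection for ex vivo fluorescence imaging, with a blank brain as negative control.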

SMILES: COc1cccc2c1C(=O)c1c(O)c3c(c(O)c1C2=O)C[C@@](O)(C(=O)CO)C[C@@H]3O[C@H]1C[C@H](N)[C@H](O)[C@H](C)O1.Cl [DOX · HCl, DOX hydrochloride]
- drug detection in brain [1]: not detected in brain; also recorded: no drug signal was detected in brain

SMILES: COc1cccc2c1C(=O)c1c(O)c3c(c(O)c1C2=O)C[C@@](O)(C(=O)CO)C[C@@H]3O[C@H]1C[C@H](N)[C@H](O)[C@H](C)O1 [DOX, Doxorubicin]
- solubility [2]: 76 µg/mL (≈ 140 µM)

SMILES: CCCCCCCCCCCCCCCCCCN1/C(=C/C=C/C=C/C=C/C2=[N+](CCCCCCCCCCCCCCCCCC)c3ccccc3C2(C)C)C(C)(C)c2ccccc21.[I-] [DiR]
- fluorescence in brain [3]: fluorescence was not seen in brain
